High-throughput results deposited in PubChem BioAssay by The Scripps Research Institute Molecular Screening Center.
Only some compounds are listed: those with a hit (about 2.4% of all), similar ones and a draw of the others.
NPY Y1 blocker – NPY-Y1 (human) receptor antagonism | P25929 | HEK293-CNG Y1 cells, membrane potential fluorescence; NPY at EC95, then isoproterenol | inhibition, % at 3.6 µM | 200,000 compounds, 1% hits;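 active means inhibition above the campaign mean inhibition of all tested compounds plus 3 SD, cut at about 20% in these data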;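 further: 0% = DMSO wells given NPY plus isoproterenol and 100% = isoproterenol alone without NPY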
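Material: HEK293 Y1/CNG channel cell line; also added: NPY (25 nM), isoproterenol (1 µM), Ro 20-1724 (25 µM); doses: one concentration, 3.6 µM, in 0.4% DMSO; schedule: compound incubation 1 h at room temperature, readout 45 min post-stimulation; technique: membrane potential fluorescence; measure: fluorescence ratio normalized to % inhibition between controls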
NPY2 pot ag – potentiators or agonists of human neuropeptide Y receptor Y2; P49146; cells expressing NPY-Y2, potentiator/agonist read-out; activation, % at 3.6 µM; 220,000 compounds, 0.45% hits; in the data active means activation above about 27%;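 further: cells stimulated with NPY near EC25 plus isoproterenol at EC100; 0% = vehicle plus submaximal agonist and 100% = vehicle plus saturating agonist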
S1P4 agonist – human S1P4 receptor agonism | S1P4-expressing cell line, agonist reporter assay | 220,000 compounds, 0.35% hits | O95977 | AID 1509 | activation, % at 4.98 µM; in the data active means activation above about 11%;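 further: 0% = DMSO vehicle and 100% = reference agonist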
Target sequence (O95977 whole entry, looked up): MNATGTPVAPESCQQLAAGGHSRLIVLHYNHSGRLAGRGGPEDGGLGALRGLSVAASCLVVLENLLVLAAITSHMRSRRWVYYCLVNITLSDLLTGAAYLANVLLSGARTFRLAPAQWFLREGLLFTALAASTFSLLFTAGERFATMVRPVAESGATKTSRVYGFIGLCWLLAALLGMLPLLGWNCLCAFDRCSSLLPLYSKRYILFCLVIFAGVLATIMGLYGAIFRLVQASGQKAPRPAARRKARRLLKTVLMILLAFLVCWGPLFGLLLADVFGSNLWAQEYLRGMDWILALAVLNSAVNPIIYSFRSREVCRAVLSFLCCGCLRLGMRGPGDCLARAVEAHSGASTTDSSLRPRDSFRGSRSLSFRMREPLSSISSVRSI
NPY1 pot ag – potentiators or agonists of human neuropeptide Y receptor Y1. P25929. AID 1304. activation, % at 3.6 µM. 220,000 compounds, 0.37% hits. NPY-Y1 expressing cells, potentiator/agonist activation; in the data active means activation above about 33%, passing the limit was not always enough;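 further: cells stimulated with NPY at EC10 then isoproterenol at EC100; 0% = low agonist plus stimulus and 100% = saturating agonist plus stimulus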
NPY-Y2 antag – NPY-Y2 (human) receptor antagonism; P49146; NPY-Y2 expressing cells, antagonist mode; inhibition, % at 2.7 µM; 140,000 compounds, 0.99% hits; AID 793;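 further: 0% = vehicle with agonist challenge and 100% = reference antagonist with challenge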
S1P4 antagonist – blocks the human S1P4 receptor; S1P4-expressing cells, antagonist mode, reporter read-out; inhibition, % at 4.98 µM; 220,000 compounds, 0.26% hits; AID 1510; in the data active means inhibition above about 29%;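 further: 0% = wells stimulated with agonist and 100% = vehicle wells without agonist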
NPY-Y1 ant conf – confirmation of human neuropeptide Y receptor Y1 antagonists; shares compounds with NPY Y1 blocker; HEK293-CNG NPY-Y1, membrane potential fluorescence, cAMP; NPY challenge against isoproterenol-raised cAMP; inhibition, % at 3.6 µM; 1,200 compounds, 21% hits; AID 1254; in the data active means inhibition above about 20%;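 further: 0% = vehicle with agonist plus stimulus and 100% = stimulus alone without agonist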
NPY-Y2 antag ct – antagonizes human NPY-Y2, counter-screen to NPY-Y1 antagonists; shares compounds with NPY Y1 blocker; HEK293 NPY-Y2 CNG membrane potential fluorescence, antagonism; cells given NPY, then isoproterenol; inhibition, % at 3.6 µM; 1,200 compounds, 28% hits; AID 1255;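 further: 0% = DMSO with agonist challenge and 100% = reference antagonist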
The depositor's hits bear a star; . = not tested or not shown. Unless noted, no stated cut-off is given here; in the data, active means inhibition above about 17%; inactive means the rest.

SMILES | NPY Y1 blocker | NPY2 pot ag | S1P4 agonist | NPY1 pot ag | NPY-Y2 antag | S1P4 antagonist | NPY-Y1 ant conf | NPY-Y2 antag ct
C[C@H]1CC[C@H]2C(=O)N3[C@H](c4ccccc4Br)[C@@H](C)CC[C@H]3C(=O)N2[C@@H]1c1ccccc1Br | 28* | 17 | 0 | -4 | 12 | 14 | 20 | 9
O=C(OCC(=O)c1c[nH]c2ccccc12)c1ccco1 | -2 | 8 | 0 | -9 | 0 | -16 | . | .
CCCCCCCCCCn1ccc(=N)cc1 | . | -21 | 2 | -44 | . | 8 | . | .
Cc1cccn2c(Nc3ccccc3)c(-c3ccccn3)nc12 | 6 | 11 | -3 | -21 | . | 16 | . | .
COc1ccc(-c2nnc3sc(C4CCCCC4)nn23)cc1OC | 33* | -40 | 0 | -80 | 16 | -9 | 24* | 38*
O=C(CSc1ccc(Cl)cc1)N1CCN(c2ncc(C(F)(F)F)cc2Cl)CC1 | 24* | -23 | 1 | -4 | 10 | 12 | 5 | 13
Cc1cccc(OCCNC(=O)c2cc(-n3cnnc3)ccc2Cl)c1 | 5 | -2 | 1 | 12 | 3 | -11 | . | .
CNc1ccc(/C=C(\CCC(=O)O)c2nc3ccccc3s2)cc1[N+](=O)[O-] | 26* | -24 | 3 | -79 | 15 | 2 | 39* | 52*
Cn1c2c(c(=O)n(C)c1=O)C(C(F)(F)F)(C(F)(F)F)N=C(CCC1CCCCC1)N2 | 22* | -9 | -1 | -35 | 10 | -14 | 18 | 40*
Cc1cccc2c(=O)c(C(=O)NCc3cccs3)c[nH]c12 | 4 | -15 | -1 | 1 | 4 | -21 | . | .
Cc1cccc(C)c1NC(=O)c1c(C)nn(-c2ccccc2)c1Cl | 32* | 11 | 2 | -1 | 2 | -8 | 5 | 2
Cc1ccccc1CSCCNC(=O)CSCc1ccc([N+](=O)[O-])cc1 | 20* | -4 | -1 | -19 | 6 | 10 | 2 | 8
CCCC(=O)N1CCN(c2ccc(NC(=O)c3ccc(OCC)c([N+](=O)[O-])c3)cc2)CC1 | 3 | -8 | 0 | -7 | 5 | -7 | . | .
O=C(c1cccc(C(F)(F)F)c1)C1CCCN(Cc2cccn2-c2ccccn2)C1 (configuration not stated) | 59* | -39 | 0 | -60 | . | -1 | 34* | 38*
COc1ccccc1C(=O)Nn1cnc2ccccc2c1=O | 1 | 2 | 1 | 2 | 1 | -18 | . | .
CCn1c(C(=O)OC)cc2c1ccn2-c1ccc(F)cc1 | 27* | 3 | -2 | 13 | 17 | -4 | 14 | 4
N#Cc1nc(-c2ccc(F)cc2)oc1NCc1cccc2c1OCO2 | 22* | -9 | 2 | -25 | 15 | 1 | 16 | 15
COc1cccc(-c2cc(C(=O)Nc3nc4ccccc4s3)c3ccccc3n2)c1 | 31* | -135 | 3 | -135 | 16 | -11 | 26* | 38*
COc1ccc(CNC(=O)c2c(O)c3cccc4c3n(c2=O)CCC4)cc1 | -7 | 11 | -1 | -19 | 1 | -15 | . | .
CC(=O)NCc1nc2ccccc2n1C(C)C | 1 | 0 | 1 | -9 | 0 | -17 | . | .
Cn1c(=O)c2nc(NCc3ccccc3)cnc2n(C)c1=O | 0 | 11 | 1 | 7 | 1 | 8 | . | .
O=C(NC1CCCCCC1)c1cc(-c2ccccn2)nc2ccccc12 | 24* | -72 | 1 | -119 | . | 1 | 25* | 18*
COC(=O)COc1cccc(NC(=O)c2cccc(C)c2)c1 | 5 | -6 | 2 | -12 | . | -3 | . | .
O=C(NC(NC(=S)Nc1c(Cl)cccc1Cl)C(Cl)(Cl)Cl)OCc1ccccc1 (configuration not stated) | 22* | 12 | -2 | 27 | 4 | 8 | 15 | 3
COc1ccc(N(C)S(=O)(=O)c2cccc(C(=O)NC3CCCCCC3)c2)cc1 | 39* | -19 | 1 | -13 | . | -4 | 10 | 12
SMILES | NPY Y1 blocker | NPY2 pot ag | S1P4 agonist | NPY1 pot ag | NPY-Y2 antag | S1P4 antagonist | NPY-Y1 ant conf | NPY-Y2 antag ct
CC1=CC(C)C(C[N+]2(C)CCCCC2)C(C)C1 (configuration not stated) | 2 | -3 | 0 | 10 | . | -23 | . | .
Cc1ccc(NC(=S)N/N=C/c2ccc(OCCC(C)C)cc2)c(C)c1 | 21* | -11 | 1 | -14 | 7 | 12 | 11 | 7
Cc1cc(N2CCOCC2)nc(-c2ccccc2O)n1 | -2 | 1 | 1 | 9 | -2 | 3 | . | .
CCOC(=O)C1(CCc2ccccc2)CCN(Cc2c(O)cccc2OC)CC1 | 33* | -11 | 1 | -33 | . | -9 | 27* | 25*
Cc1cc(C(=O)Cn2nc(C(=O)O)c3ccccc3c2=O)c(C)n1-c1ccc(F)cc1 | 22* | -23 | 0 | -39 | 13 | 11 | 14 | 12
Cc1nn(-c2ccccc2)c2nc(N)c(C#N)c(-c3ccc(F)cc3)c12 | 23* | -18 | 0 | -29 | 4 | -2 | 4 | 16
CCOc1cc(C)nc(Oc2ccc(=O)[nH]n2)n1 | 2 | 12 | -1 | 9 | -2 | 11 | . | .
S=C(Nc1ccc(Cl)cc1)c1nc2ccccc2s1 | 5 | -7 | 2 | 11 | 1 | 1 | . | .
Cc1cccc(CC2CC(=O)N(c3nc4ccccc4s3)C2=O)c1 (configuration not stated) | 12 | -7 | 2 | -7 | . | -5 | . | .
COc1ccc(OC)c(-n2c(-c3cc(-c4ccc(F)cc4)n[nH]3)n[nH]c2=S)c1 | 1 | 2 | -1 | -23 | 2 | -1 | . | .
CCOC(=O)N1CCN(S(=O)(=O)/C=C/c2ccccc2)CC1 | 5 | 2 | 2 | 2 | 2 | -5 | . | .
Cc1nn(-c2ccccc2)c(Cl)c1CN(C(=O)CCl)c1cccc2ccccc12 | 10 | 2 | 0 | -3 | 16 | 9 | . | .
c1ccc(CCCNCC2COc3ccccc3O2)cc1 (configuration not stated) | 18 | -5 | -1 | -7 | . | -18 | . | .
COC(=O)c1cc2c(ccn2-c2ccc(F)cc2)n1Cc1ccc(OC)cc1 | 24* | 10 | -1 | -24 | 9 | -3 | 11 | 9
CCOC(=O)C1CCCN(Cc2ccccc2Cl)C1 (configuration not stated) | 0 | 3 | -1 | 5 | 2 | -6 | . | .
Cc1cccc(Oc2sc(C(=O)c3ccccc3)c(N)c2C#N)c1C | 24* | 2 | 1 | -6 | 9 | 4 | 4 | 6
